Bioassay records as filed in PubChem BioAssay.
The list is not random: actives were taken first. Their share in the collection is about 1.7%.
SUMO1-SIM PPI: modulators of SUMO1 protein-protein interactions, primary screen, biochemical, uHTS | Small ubiquitin-related modifier 1 (Homo sapiens), P63165 | SUMO1 binding to a labelled peptide, TR-FRET, 1 h | inhibition, % at 20 µM | actives 0.33% (n = 360,000) | AID 602429, 2012; in the data active = inhibition above about 37%
DSG3 Ab inh: inhibitors of pemphigus antibody binding to DSG3, primary screen, biochemical, bead-based, flow cytometry, scFv-GFP | DSG3-coupled beads, scFv-anti-DSG3-GFP binding; active compounds read low | binding (percent of control), % at 10 µM | actives 0.48% (n = 310,000) | AID 588358, 2011;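 active = binding more than 3 SD below its plate's average and above zero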;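 also: hits lower antibody fragment binding to DSG3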
Scp-1 inhibitor: Scp-1 phosphatase inhibitors, primary screen, biochemical, colorimetric, uHTS | Carboxy-terminal domain RNA polymerase II polypeptide A small phosphatase 1 (Homo … | Recombinant Scp1, phosphopeptide, malachite green phosphate absorbance | inhibition, % at 20 µM | actives 0.88% (n = 340,000) | AID 493091, 2011;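 active = inhibition above about 50% at 20 µM, limit read from the data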;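 also: plate controls were DMSO wells with enzyme for no effect and wells lacking enzyme for full effect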
Target sequence (Q9GZU7 76-261 limits assumed): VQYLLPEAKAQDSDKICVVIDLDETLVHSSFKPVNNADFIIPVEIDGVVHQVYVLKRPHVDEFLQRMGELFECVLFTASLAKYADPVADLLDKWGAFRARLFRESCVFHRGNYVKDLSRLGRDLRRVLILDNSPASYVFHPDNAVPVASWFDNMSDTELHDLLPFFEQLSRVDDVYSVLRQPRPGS
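System: truncated SCP-1 phosphatase (76-261aa); medium: Tris acetate buffer pH 5.5 with MgCl2 and Tween-20; incubation: 45 min room-temperature reaction, 5 min colour, 30 min stabiliser; compound: single 20 µM dose, 1% DMSO; reagent: Phosphorylated 17-residue peptide substrate; read-out: % inhibition at 20 µM; technique: colorimetric free-phosphate detection, absorbance 630 nm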
LMPTP inh: LMPTP phosphatase inhibitors, primary screen, biochemical, fluorescence intensity, uHTS | Low molecular weight phosphotyrosine protein phosphatase (Homo sapiens), P24666 | recombinant LMPTP-A, OMFP fluorogenic substrate | inhibition, % at 20 µM | actives 0.22% (n = 360,000) | AID 651560, 2012;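 active = compounds that cut the enzyme signal by at least half of the control window in the single-dose screen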;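 also: plate controls were DMSO wells with enzyme plus substrate for no effect and substrate without enzyme for full effect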
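Buffer or medium: Bis-Tris pH 6.0, DTT, detergent; Assay system: LMPTP-A enzyme; Quantity: 0.625 nM enzyme; Detection: endpoint fluorescence intensity; Times: 50 min dark incubation at room temperature; Controls: substrate-only low control, DMSO enzyme-plus-substrate high control; Doses: single 20 µM dose; Read-out: percent inhibition versus substrate-only and uninhibited controls; Reagent: 400 µM OMFP.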
STEP inh: STEP phosphatase inhibitors, primary screen, biochemical, fluorescence intensity, uHTS; actives 0.25% (n = 360,000); recombinant STEP, OMFP fluorogenic substrate; inhibition, % at 20 µM; Tyrosine-protein phosphatase non-receptor type 5 (Homo sapiens), P54829;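 active = inhibition at 20 µM, scaled per plate between control wells, above about 37%, limit read from the data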;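 also: 0% = DMSO with enzyme and substrate and 100% = substrate only without enzyme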
Target sequence (P54829 whole entry, looked up): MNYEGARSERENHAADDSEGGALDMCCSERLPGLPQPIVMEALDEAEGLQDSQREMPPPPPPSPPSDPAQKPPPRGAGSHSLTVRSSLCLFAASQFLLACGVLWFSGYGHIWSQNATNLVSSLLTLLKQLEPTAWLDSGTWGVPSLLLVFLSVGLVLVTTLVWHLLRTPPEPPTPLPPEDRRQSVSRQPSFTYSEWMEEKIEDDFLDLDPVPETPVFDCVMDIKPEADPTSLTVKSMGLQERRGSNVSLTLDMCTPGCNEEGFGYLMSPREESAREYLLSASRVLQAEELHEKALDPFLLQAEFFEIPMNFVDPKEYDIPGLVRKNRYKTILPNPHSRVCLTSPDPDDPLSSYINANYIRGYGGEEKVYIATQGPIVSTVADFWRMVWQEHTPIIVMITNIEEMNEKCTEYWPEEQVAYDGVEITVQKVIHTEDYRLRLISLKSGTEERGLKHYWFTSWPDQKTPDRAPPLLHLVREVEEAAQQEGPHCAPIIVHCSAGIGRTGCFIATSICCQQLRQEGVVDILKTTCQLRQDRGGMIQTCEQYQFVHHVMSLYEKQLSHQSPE
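System: STEP phosphatase, cell-free reaction; Buffer or medium: Bis-Tris pH 6.0 buffer with DTT, detergent; Incubation: 20 min at room temperature, dark; Measured by: fluorescence, 480/540 nm.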
Scp-1 conf: Scp-1 phosphatase inhibitors, retest, confirmation, biochemical, colorimetric, single concentration. shares compounds with Scp-1 inhibitor. recombinant SCP-1 catalytic domain, phosphate release, malachite green absorbance. inhibition, % at 20 µM. actives 61% (n = 2,500). AID 540281, 2011;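 also: plate controls were DMSO with enzyme for no effect and buffer wells lacking enzyme for full effect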
Scp-1 MG ctr: colorimetric readout interference by compounds, confirmation, artefact control for Scp-1 inhibitor project, biochemical, single concentration | shares compounds with Scp-1 inhibitor | Colorimetric interference counterscreen, malachite green absorbance 630 nm | apparent inhibition (interference), % at 20 µM | 2,500 tested, under 10 active | AID 540313, 2011;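 also: compounds added after enzyme reaction finished so only phosphate colour detection is probed; plate controls were DMSO wells with completed Scp-1 reaction for no effect and substrate wells lacking enzyme for full effect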
Scp-1 Tm shift: Scp-1 binding by thermal shift, confirmation, orthogonal assay for Scp-1 inhibitor project, biophysical, differential scanning fluorimetry | Recombinant SCP1, Sypro Orange thermal shift Tm | thermal shift relative to vanadate control, % at 40 µM | shares compounds with Scp-1 inhibitor | actives 25% (n = 1,500) | AID 540329, 2011;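 active = substances whose mean melting-temperature shift, as a percentage of the reference inhibitor's shift, reaches about 5.3%, limit read from the data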;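 also: 0% = Tm of DMSO wells and 100% = Tm with sodium orthovanadate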
* marks the source's active call; other numbers are inactive results; · = no result shown.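 The calls were made as follows, unless noted: active = inhibition of at least 30% at 20 µM; inactive = the rest.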

SMILES	SUMO1-SIM PPI	DSG3 Ab inh	Scp-1 inhibitor	LMPTP inh	STEP inh	Scp-1 conf	Scp-1 MG ctr	others
O=c1c2ccccc2sn1-c1ccc(Cl)cc1	1.7	·	·	0.0	-1.6	·	·
CC1(C)CC(=O)C(CC(=O)Nc2cc(C(F)(F)F)ccc2Cl)C(=O)C1	2.7	96.9	-0.3	-1.5	0.8	·	·
N#CC1(NC(=O)COc2ccccc2[N+](=O)[O-])CCCCC1	-3.9	91.5	52.1*	-2.0	-1.7	73.0*	-21.9	Scp-1 Tm shift=-7.0
NS(=O)(=O)c1ccc(CCNC(=O)c2ccc3nccnc3c2)cc1	10.9	106.6	99.0*	55.0*	8.2	75.8*	-7.1	Scp-1 Tm shift=0.8
O=C(O)C1C2C=CC(C2)C1C(=O)NCc1cccnc1 (stereo not given)	-3.0	·	-5.2	-2.6	3.2	·	·
CC(=O)Nc1ccc(NC(=O)CSc2nnc(C)c(=O)[nH]2)cc1	7.0	84.2	6.5	0.0	-1.7	·	·
CCN(CC)Cc1c(O)ccc2c(=O)c(-c3ccccc3OC)coc12	0.3	115.2	-12.3	-1.6	-0.5	·	·
CCCN(CCC)S(=O)(=O)c1ccc(NC(=O)Cc2cccs2)cc1	3.1	99.4	61.1*	3.6	2.3	72.7*	-11.2	Scp-1 Tm shift=1.9
CC(=O)c1ccc(NC(=O)CSc2ccsc2[N+](=O)[O-])cc1	-1.0	69.3*	72.3*	12.3	2.3	63.5*	-12.8	Scp-1 Tm shift=7.1*
CCCc1cc(SCC(=O)Nc2c(C)n(C)n(-c3ccccc3)c2=O)n2c(nc3ccccc32)c1C#N	·	·	97.7*	·	·	84.4*	-8.2	Scp-1 Tm shift=-5.3
O=C1S/C(=C\c2ccc(O)c([N+](=O)[O-])c2)C(=O)N1Cc1cccc([N+](=O)[O-])c1	7.4	99.6	0.7	2.3	7.1	·	·
NC(=O)c1[nH]cnc1N	3.5	110.3	-0.7	-1.7	-0.6	·	·
COc1ccc2cc(C(C)c3nc4ccccc4c(=O)n3N)ccc2c1 (stereo not given)	1.6	101.6	6.5	1.8	2.6	·	·
O=C(O)CCC(=O)N1N=C(c2ccc(Br)cc2)CC1c1cccc(Br)c1 (stereo not given)	-3.8	98.2	45.6	0.7	0.1	·	·
Cc1ccc(C)c(NC(=O)Cn2cnc3c(oc4ccccc43)c2=O)c1	1.7	100.7	32.4	4.3	13.7	·	·
Cn1c(NC(=O)COc2ccccc2)cc(=O)n(C)c1=O	3.0	104.8	8.9	-0.4	1.8	-12.8	-16.9
Cc1cc2c(=O)[nH]c(Cc3ccccc3)nc2s1	0.2	100.7	3.3	0.3	-2.7	·	·
Cc1ccc(Cl)cc1NC(=O)Nc1c(C)n(C)n(-c2ccccc2)c1=O	7.0	102.3	76.5*	0.0	-4.4	-18.1	-14.2
O=C(COC(=O)c1cccc(S(=O)(=O)N2CCN(c3ccccc3)CC2)c1)NCc1ccco1	5.1	97.1	66.1*	8.5	11.5	58.2*	-19.4	Scp-1 Tm shift=4.4
COc1ccc(OC)c(C2CC(=O)c3c([nH]c(C(=O)OCC4CCCO4)c3C)C2)c1 (stereo not given)	5.1	111.7	-12.5	1.9	3.6	·	·
COc1ccc(CN2C(=O)C(CC(=O)NC3CCCC3)CC(C(=O)N3CCOCC3)=C2C)cc1 (stereo not given)	-1.6	·	·	0.5	3.6	·	·
O=C(Nc1nc2cc3c(cc2s1)OCCO3)c1ccncc1	-4.0	100.3	-7.1	4.6	-1.9	·	·
Cc1c(NC(=O)CN2C(=O)NC(C)(c3ccccc3)C2=O)c(=O)n(-c2ccccc2)n1C (stereo not given)	-1.5	115.6	0.7	-0.1	1.6	-15.7	-18.9
COC(=O)CCC(=O)Nc1c(C)n(C)n(-c2ccccc2)c1=O	-2.4	98.3	-0.8	0.1	-0.2	·	·
O=[N+]([O-])c1cc(S(=O)(=O)Nc2ccccc2)ccc1Nc1ccccc1	-21.1	116.2	61.0*	6.3	1.8	-3.2	-26.4
SMILES	SUMO1-SIM PPI	DSG3 Ab inh	Scp-1 inhibitor	LMPTP inh	STEP inh	Scp-1 conf	Scp-1 MG ctr	others
Cc1ccc(C(=O)N[C@H](C(=O)NC2CCCCC2)C(C)C)cc1	3.3	·	-10.4	-0.4	-0.4	·	·
CN(C)S(=O)(=O)c1ccc(NC(=O)Cc2ccc(S(=O)(=O)N3CCOCC3)s2)cc1	-2.6	96.1	54.8*	2.7	3.6	57.6*	-11.7	Scp-1 Tm shift=4.8
C=CC[C@@H](CC(=O)N[C@@H](CO)Cc1ccccc1)C(=O)N[C@@H](COC(=O)[C@H](CC=C)CC(=O)OC(C)(C)C)Cc1c[nH]c2ccccc12	-3.4	·	-11.4	2.2	1.9	·	·
CCc1ccc(NC(=O)CCCN2C(=O)C3CC=CCC3C2=O)cc1 (stereo not given)	-2.8	104.3	-0.1	-0.6	-1.9	·	·
O=C(CSc1nc(-c2ccccc2)nc2ccc(F)cc12)Nc1cccc(C(=O)O)c1	-7.5	122.4	67.2*	62.9*	8.1	59.9*	-9.3	Scp-1 Tm shift=-5.7
CCOC(=O)c1ccc(NC(=O)CSc2nc(C)cc(=O)[nH]2)cc1	6.5	·	70.7*	16.6	2.4	57.9*	-19.4	Scp-1 Tm shift=10.5*
O=C(N/N=C/c1cccnc1)/C(=C\c1cccs1)NC(=O)c1ccccc1	-11.9	100.7	-6.7	-1.5	0.1	·	·
O=C(COC(=O)c1ccc(Cl)c(S(=O)(=O)N2CCCCC2)c1)NCc1ccco1	7.8	96.8	71.2*	1.4	-3.0	44.6*	-22.2	Scp-1 Tm shift=-10.3
O=C(CC1C(=O)NCCN1C1CCCC1)NCc1cccc(OC(F)(F)F)c1 (stereo not given)	9.0	104.6	-4.2	0.0	4.3	·	·
Cc1ccc(CSC2=Nc3ccccc3C3=NC(CCC(=O)NCc4ccco4)C(=O)N23)cc1 (stereo not given)	2.7	101.5	-6.9	1.0	-1.7	·	·
CC(Oc1cccc(Cl)c1)C(=O)Nc1cc(=O)n(C)c(=O)n1C (stereo not given)	2.9	93.7	-5.8	1.2	-1.9	-9.3	-2.1
CCc1nc2oc3ccccc3c(=O)c2c(=O)n1-c1ccc(C)cc1	10.6	98.8	64.9*	46.6	5.4	56.3*	-15.6	Scp-1 Tm shift=4.1
O=C1Nc2ccc(S(=O)(=O)NCc3ccco3)c3cccc1c23	11.4	96.9	56.3*	2.8	-6.8	69.7*	1.7	Scp-1 Tm shift=-3.1
